Molecular target: mGluR2 (Rattus norvegicus, UniProt P31421)
Assay: PET imaging of brain uptake and blocking in rats
Format: in vivo, Sprague Dawley rats
Settings: blocker 4 mg/kg i.v. 10 min before [18F]8, 1–10 min time window
Method in brief: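 Male Sprague Dawley rats (275–400 g) under isoflurane/nitrous oxide (1.0–1.5% isoflurane), tail vein catheterized. Dynamic 60-min PET started at i.v. injection of the 18F radioligand (20–41 MBq). Unlabeled blocker in saline with 10% ethanol and 10% Tween 20 was given 4 mg/kg i.v. 10 min before the radioligand. Percent change in regional brain uptake versus baseline scans was taken at 1–10 min.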

Sequence of mGluR2 (P31421 19-872): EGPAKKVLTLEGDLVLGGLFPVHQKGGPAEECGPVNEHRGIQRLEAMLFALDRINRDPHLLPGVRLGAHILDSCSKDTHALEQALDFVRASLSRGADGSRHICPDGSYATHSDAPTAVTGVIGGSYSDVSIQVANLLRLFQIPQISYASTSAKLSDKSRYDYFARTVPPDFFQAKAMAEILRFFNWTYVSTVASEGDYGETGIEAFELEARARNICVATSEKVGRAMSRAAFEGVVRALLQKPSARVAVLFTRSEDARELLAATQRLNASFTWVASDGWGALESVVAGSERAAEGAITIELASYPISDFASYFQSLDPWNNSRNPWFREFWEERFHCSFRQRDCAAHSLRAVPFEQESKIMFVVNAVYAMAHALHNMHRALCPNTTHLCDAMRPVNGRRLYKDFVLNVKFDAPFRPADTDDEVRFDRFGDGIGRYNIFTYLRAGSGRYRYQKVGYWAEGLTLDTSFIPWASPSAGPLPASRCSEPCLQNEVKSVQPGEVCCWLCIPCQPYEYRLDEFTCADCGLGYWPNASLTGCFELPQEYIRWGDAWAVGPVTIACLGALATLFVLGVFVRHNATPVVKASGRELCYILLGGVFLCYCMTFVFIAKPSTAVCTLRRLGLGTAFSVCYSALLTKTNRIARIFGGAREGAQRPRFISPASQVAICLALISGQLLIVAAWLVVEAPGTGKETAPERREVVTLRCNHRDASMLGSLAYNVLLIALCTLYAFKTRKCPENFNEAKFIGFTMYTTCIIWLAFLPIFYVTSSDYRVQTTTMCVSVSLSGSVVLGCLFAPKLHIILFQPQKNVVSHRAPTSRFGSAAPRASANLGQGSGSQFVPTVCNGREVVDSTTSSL

- decrease of [18F]8 uptake in cerebellum (blocking effect): 18.8%
SMILES: Fc1ccc(N2CCN(Cc3ccn4c(CC5CC5)nnc4c3C(F)(F)F)CC2)c(F)c1 [compound 8, 8-trifluoromethyl-3-cyclopropylmethyl-7-[(4-(2,4-difluorophenyl)-1-piperazinyl)methyl]-1,2,4-triazolo[4,3-a]pyridine]
